Compound activity as filed in PubChem BioAssay.
This is a sample that favours compounds with a hit; in the whole collection about 2.5% have one here.
E-sel inducer = E-selectin induction on HUVECs. activation, % at 7.58 µM. HUVEC E-selectin immunofluorescence imaging; normalized: neutral wells 0, TNF-alpha wells 100. 0.37% of 260,000 active;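 active means mean E-selectin-positive cell signal at least 10% of the positive control, reached in at least 60% of replicates, without over 20% cell loss; inconclusive means no rule given, readout overlaps actives, possibly toxicity-flagged; inactive means the rest, including those meeting only one limit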
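Test system: HUVEC; input: 3,000 HUVEC/well; measured by: immunofluorescence imaging; read-out: % PE-positive cells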
SIRT5 block = inhibitors of human sirtuin-5 desuccinylase. AID 652115. Purified SirT5, succinyl-peptide AMC, trypsin-coupled fluorescence. inhibition, % at 15 µM. Q9NXA8. 1.1% of 330,000 active; in the data active means inhibition above about 15%; inconclusive means no clear call, values can overlap the other calls
Target sequence (Q9NXA8 whole entry, looked up): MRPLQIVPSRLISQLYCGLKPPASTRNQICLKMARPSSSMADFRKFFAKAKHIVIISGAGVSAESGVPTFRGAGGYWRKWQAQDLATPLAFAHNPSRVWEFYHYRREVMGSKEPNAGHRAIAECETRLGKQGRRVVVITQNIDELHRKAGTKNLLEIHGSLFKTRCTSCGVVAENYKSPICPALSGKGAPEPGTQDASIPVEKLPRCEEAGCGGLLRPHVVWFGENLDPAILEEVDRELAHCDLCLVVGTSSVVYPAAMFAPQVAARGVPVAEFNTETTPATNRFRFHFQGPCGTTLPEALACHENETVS
ERAP1 HTS inh = ERAP1 (human) enzyme inhibition; Q9NZ08; inhibition, % at 10.7 µM; AID 652197; recombinant ERAP1, Leu-AMC fluorescence, 60 min; 0.15% of 340,000 active;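 active means mean replicate inhibition of at least 30%, or all replicates individually reaching that 30% level; inactive means mean below 30% and not every replicate reaching it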;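 further: 0% = neutral control wells and 100% = L-leucinethiol positive control wells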
PglD DTNB = inhibitors of Campylobacter jejuni PglD acetyltransferase; purified PglD enzyme, DTNB colorimetric CoA detection; inhibition, % at 12.5 µM; 0.098% of 360,000 active; in the data active means inhibition above about 16%, passing the limit was not always enough; inconclusive means no clear call, values can overlap the other calls
DENV2 CPE = DENV2-induced cell death inhibition. DENV2-infected cells, cytopathic effect rescue, plate reader. CPE inhibition, % at 9.99 µM. 1.7% of 350,000 active; in the data active means CPE inhibition above about 20%, passing the limit was not always enough; inconclusive means no clear call, values can overlap the other calls; tested in BHK-21 cells;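 further: 0% = median of neutral control wells and 100% = median of positive control wells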
* hit, by the source's call.

What do the screens show for `CO[C@H]1CN(C)C(=O)c2cc(NC(=O)c3ccccc3F)ccc2OC[C@H](C)NC[C@@H]1C`?
E-sel inducer: 0; SIRT5 block: 25*; ERAP1 HTS inh: 0; PglD DTNB: 4; DENV2 CPE: 9

What do the screens show for `Cc1ccc(NC(=O)C2CCCCC2)cc1C`?
E-sel inducer: 0; PglD DTNB: -5; DENV2 CPE: 70*

How did CCc1c(C)nn(C(=O)/C(C#N)=C\N(C)C)c1C do in these assays?
E-sel inducer: 3; SIRT5 block: 16*; DENV2 CPE: -2

How did Cc1ccc(S(=O)(=O)N(C)C[C@H]2Oc3c(NS(=O)(=O)c4ccc(Cl)cc4)cccc3C(=O)N([C@@H](C)CO)C[C@H]2C)cc1 do in these assays?
E-sel inducer: 0; SIRT5 block: 3; ERAP1 HTS inh: 1; PglD DTNB: -2; DENV2 CPE: 74*

What do the screens show for `CCC(C(=O)NC1CCCC1)N(C(=O)Cn1nnc(-c2ccc(C)o2)n1)c1cccc(O)c1` (stereo unspecified)?
E-sel inducer: 0; SIRT5 block: -1; ERAP1 HTS inh: 3; PglD DTNB: 5; DENV2 CPE: 1

How did Cc1ccc(-n2c3c(cc(C(=O)N4CCN(C)CC4)c2=O)C(=O)CC(C)(C)C3)cc1 do in these assays?
PglD DTNB: 1

How did O=C1[C@@H]2C(c3cccnc3)=NO[C@@H]2C(=O)N1c1ccc2ccccc2c1 do in these assays?
E-sel inducer: 6; SIRT5 block: 1; ERAP1 HTS inh: 5; DENV2 CPE: -1

What do the screens show for `Cc1noc(C)c1S(=O)(=O)Nc1ccc2c(c1)C(=O)N([C@H](C)CO)C[C@@H](C)[C@@H](CN(C)C(=O)Nc1ccc(C(F)(F)F)cc1)O2`?
E-sel inducer: -3; SIRT5 block: -9; ERAP1 HTS inh: -2; PglD DTNB: 0; DENV2 CPE: 18

Results for CO[C@@H]1CN(C)C(=O)c2ccc(NS(C)(=O)=O)cc2OC[C@@H](C)N(C(=O)C2CCOCC2)C[C@H]1C ?
E-sel inducer: 0; SIRT5 block: 1; ERAP1 HTS inh: -2; PglD DTNB: 18*; DENV2 CPE: -4

Results for CCCNC(=O)C(=O)Nc1ccc(N(C)C)cc1 ?
PglD DTNB: 5

How did COc1ccc(NC(=O)N2CC[C@@H]3[C@H]2c2cc(-c4cccc(F)c4)ccc2N(C)[C@H]3CO)cc1 do in these assays?
E-sel inducer: 0; PglD DTNB: -3

What do the screens show for `Cn1c(=O)c2c(nc(CN3CCN(c4ccc(F)cc4)CC3)n2Cc2ccccc2F)n(C)c1=O`?
SIRT5 block: -3; ERAP1 HTS inh: 2; PglD DTNB: 1

How did CC1(C)c2[nH]c3ccccc3c2C[C@@H]2C(=O)N(Cc3ccc(F)cc3)C(=O)N21 do in these assays?
E-sel inducer: 1; ERAP1 HTS inh: 2; PglD DTNB: 5; DENV2 CPE: -15

What do the screens show for `CC(C)(O)C#Cc1ccc([C@H]2[C@@H](CO)N3CCCCN(C(=O)c4ccc(F)cc4)C[C@H]23)cc1`?
E-sel inducer: 0; SIRT5 block: 1; ERAP1 HTS inh: 4; PglD DTNB: 1; DENV2 CPE: 19

How did CSc1ccccc1OCc1cc(C(=O)N2CCN(c3ccccc3)CC2C)no1 (stereo unspecified) do in these assays?
E-sel inducer: -1; SIRT5 block: -4; ERAP1 HTS inh: -2; PglD DTNB: 1; DENV2 CPE: -3

Results for O=C(C[C@@H]1C[C@H]2c3cc(NC(=O)c4ccc5c(c4)OCO5)ccc3O[C@H]2[C@@H](CO)O1)NCc1ccc(Oc2ccccc2)cc1 ?
E-sel inducer: 0; SIRT5 block: -2; ERAP1 HTS inh: 3; PglD DTNB: -2; DENV2 CPE: 4

Results for COc1ccc2c3c([nH]c2c1)[C@@H](CO)N(Cc1cccc(F)c1)CC31CN(Cc2ccccn2)C1 ?
E-sel inducer: 0; SIRT5 block: 0; ERAP1 HTS inh: 0; DENV2 CPE: 39*

How did COc1ccc(CN2C[C@H](O)COC[C@@H]3O[C@H](CC(=O)NCc4ccncn4)CC[C@H]32)cc1 do in these assays?
E-sel inducer: 0; SIRT5 block: 4; ERAP1 HTS inh: -3; PglD DTNB: -7; DENV2 CPE: inconclusive

How did CC(C)Cc1cc(C(=O)N2CCC(N3CCC(C(=O)NC4CC4)CC3)CC2)n[nH]1 do in these assays?
SIRT5 block: 17*; ERAP1 HTS inh: 6; PglD DTNB: -1; DENV2 CPE: 1

What do the screens show for `CCCC#Cc1ccc2c(c1)O[C@@H](CN(C)C(=O)c1cnccn1)[C@@H](C)CN([C@H](C)CO)S2(=O)=O`?
E-sel inducer: 0; SIRT5 block: -2; ERAP1 HTS inh: 1; PglD DTNB: -4; DENV2 CPE: 5

Results for O=C(C[C@@H]1C[C@@H]2c3cc(NS(=O)(=O)c4ccc(F)cc4)ccc3O[C@@H]2[C@@H](CO)O1)NCCc1ccccc1 ?
E-sel inducer: -1; SIRT5 block: 3; ERAP1 HTS inh: 0; PglD DTNB: 0; DENV2 CPE: -2

How did N#C[C@H]1[C@@H](c2ccccc2C2=CCCC2)[C@H](CO)N1C(=O)C1CCCC1 do in these assays?
E-sel inducer: 0; SIRT5 block: -5; ERAP1 HTS inh: 2; DENV2 CPE: 41*

Results for c1ccc(-c2ccccc2OCCOCCN2CCOCC2)cc1 ?
E-sel inducer: 0; SIRT5 block: -1; ERAP1 HTS inh: -3; PglD DTNB: -1; DENV2 CPE: -4

How did C[C@@H]1CN([C@H](C)CO)C(=O)c2cc(NS(=O)(=O)c3ccc(Cl)cc3)ccc2O[C@@H](C)CCCCO[C@H]1CN(C)S(=O)(=O)c1ccccc1 do in these assays?
E-sel inducer: 0; SIRT5 block: 19*; ERAP1 HTS inh: -1; DENV2 CPE: 1

Results for Cc1ccc(S(=O)(=O)Nc2ccc3c(c2)C(=O)N([C@H](C)CO)C[C@H](C)[C@H](CN(C)Cc2ccc(C(F)(F)F)cc2)OCCCC[C@H](C)O3)cc1 ?
SIRT5 block: 32*; ERAP1 HTS inh: 2; PglD DTNB: 1; DENV2 CPE: -26

Results for C[C@@H]1CCCCO[C@@H](CN(C)CC2CC2)[C@H](C)CN([C@H](C)CO)C(=O)c2cc(NC(=O)Nc3ccccc3)ccc2O1 ?
E-sel inducer: 0; SIRT5 block: -5; ERAP1 HTS inh: -1; PglD DTNB: 4; DENV2 CPE: 41*

Results for OC[C@H]1[C@@H](c2ccc(-c3cccc(F)c3)cc2)[C@H]2CN(CCC(F)(F)F)CCCCN21 ?
E-sel inducer: -1; SIRT5 block: 24*; ERAP1 HTS inh: -1; PglD DTNB: 3; DENV2 CPE: 13

How did C[C@@H]1CN([C@H](C)CO)C(=O)c2cc(NS(=O)(=O)c3cccs3)ccc2O[C@@H](C)CCCCO[C@H]1CN(C)Cc1ccc(Cl)c(Cl)c1 do in these assays?
E-sel inducer: 0; SIRT5 block: 5; ERAP1 HTS inh: -4; PglD DTNB: 1; DENV2 CPE: -35

What do the screens show for `C[C@@H]1CCCCO[C@@H](CN(C)C)[C@H](C)CN([C@H](C)CO)C(=O)c2cc(NC(=O)NC3CCCCC3)ccc2O1`?
E-sel inducer: 0; SIRT5 block: -2; ERAP1 HTS inh: 2; PglD DTNB: -1; DENV2 CPE: inconclusive

How did COc1ccc(-c2cc(C(F)(F)F)nc(S(=O)(=O)CCCC(=O)Nc3cccnc3Cl)n2)cc1OC do in these assays?
E-sel inducer: 0; SIRT5 block: -2; ERAP1 HTS inh: 50*; DENV2 CPE: 11

How did COc1ccc(/C=C2\C(=O)NC(=O)c3ccccc32)cc1OC do in these assays?
E-sel inducer: 0; ERAP1 HTS inh: 12; DENV2 CPE: -6

How did C[C@@H]1CN([C@H](C)CO)C(=O)c2cc(NS(=O)(=O)c3cn(C)cn3)ccc2O[C@@H](C)CCCCO[C@H]1CN(C)S(=O)(=O)c1cccs1 do in these assays?
ERAP1 HTS inh: 0; DENV2 CPE: 28*

What do the screens show for `C#CCn1c(=NC(=O)c2ccc(Cl)s2)sc2cccc(OC)c21`?
E-sel inducer: 0; SIRT5 block: 4; ERAP1 HTS inh: 30*; PglD DTNB: -3; DENV2 CPE: 16
